From ChEMBL document CHEMBL3627695, “1-Benzyl-2-methyl-3-indolylmethylene barbituric acid derivatives: Anti-cancer agents that target nucleophosmin 1 (NPM1)” (Bioorg Med Chem, 2015)
Activity calls are given as the source filed them. The calls are words filed in the database; no cut-off is given here.

Assays:
OCI-AML-3 = assay: (§1) Anticancer activity against human OCI-AML3 cells expressing mutant NPM1 assessed as apoptosis for 48 hrs by annexin-V and TO-PRO3 staining based flow cytometry; type: functional, cell-based
How it was run: (§2)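 OCI-AML3 cells (NPM1c+) in logarithmic growth, passaged 2–3 times weekly. Cells were exposed to the indicated compound concentrations for 48 hr, then stained with annexin V and TO-PRO 3. Percent apoptotic cells was read by flow cytometry. AP50 is the concentration at which 50% of cells undergo apoptosis.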

CCRF-CEM = assay: Anticancer activity against human CCRF-CEM cells after 48 hrs by sulforhodamine B assay; type: functional
How it was run: (§3)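 NCI-60 human tumour cell line panel. Compounds dissolved in DMSO/H2O and tested at five 10-fold dilutions (10⁻⁴ M to 10⁻⁸ M) for 48 hr. GI50 is the molar concentration giving 50% reduction in net cell growth relative to cell numbers on day 0.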

HL-60(TB) = assay: Anticancer activity against human HL-60(TB) cells after 48 hrs by sulforhodamine B assay; type: functional; details: HL-60, 48 h; how it was run: as §3
K562 = assay: Anticancer activity against human K562 cells after 48 hrs by sulforhodamine B assay; type: functional; details: K562, 48 h; how it was run: as §3
[1] = Anticancer activity against human MOLT4 cells after 48 hrs by sulforhodamine B assay; type: functional; details: MOLT-4, 48 h; how it was run: as §3
[2] = Anticancer activity against human RPMI8226 cells after 48 hrs by sulforhodamine B assay; type: functional; details: RPMI-8226, 48 h; how it was run: as §3
SR = assay: Anticancer activity against human SR cells after 48 hrs by sulforhodamine B assay; type: functional
How it was run: (§4)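 NCI-60 panel protocol. Compounds were dissolved in DMSO/H2O and tested at five 10-fold concentrations (10⁻⁴ to 10⁻⁸ M) with 48 hr incubation. GI50 is the molar concentration giving a 50% reduction in net cell growth relative to cell numbers on day 0.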

A549 = assay: Anticancer activity against human A549/ATCC cells after 48 hrs by sulforhodamine B assay; type: functional; details: A549, 48 h; how it was run: as §3
HOP-62 = assay: Anticancer activity against human HOP62 cells after 48 hrs by sulforhodamine B assay; type: functional; details: HOP-62, 48 h; how it was run: as §3
[3] = Anticancer activity against human HOP92 cells after 48 hrs by sulforhodamine B assay; type: functional; details: HOP-92, 48 h; how it was run: as §3
NCI-H226 = assay: Anticancer activity against human NCI-H226 cells after 48 hrs by sulforhodamine B assay; type: functional; details: NCI-H226, 48 h; how it was run: as §3
NCI-H322M = assay: Anticancer activity against human NCI-H322M cells after 48 hrs by sulforhodamine B assay; type: functional; how it was run: as §3
NCI-H460 = assay: Anticancer activity against human NCI-H460 cells after 48 hrs by sulforhodamine B assay; type: functional; details: NCI-H460, 48 h; how it was run: as §3
NCI-H522 = assay: Anticancer activity against human NCI-H522 cells after 48 hrs by sulforhodamine B assay; type: functional; details: NCI-H522, 48 h; how it was run: as §3
[4] = Anticancer activity against human COLO205 cells after 48 hrs by sulforhodamine B assay; type: functional; details: COLO 205, 48 h; how it was run: as §3
[5] = Anticancer activity against human HCC2998 cells after 48 hrs by sulforhodamine B assay; type: functional; details: HCC 2998, 48 h; how it was run: as §3
HCT-116 = assay: Anticancer activity against human HCT116 cells after 48 hrs by sulforhodamine B assay; type: functional; details: HCT-116, 48 h; how it was run: as §3
HCT-15 = assay: Anticancer activity against human HCT15 cells after 48 hrs by sulforhodamine B assay; type: functional; details: HCT-15, 48 h; how it was run: as §3
HT-29 = assay: Anticancer activity against human HT-29 cells after 48 hrs by sulforhodamine B assay; type: functional; details: HT-29, 48 h; how it was run: as §3
KM12 = assay: Anticancer activity against human KM12 cells after 48 hrs by sulforhodamine B assay; type: functional; details: KM12, 48 h; how it was run: as §3
SW-620 = assay: Anticancer activity against human SW620 cells after 48 hrs by sulforhodamine B assay; type: functional; details: SW-620, 48 h; how it was run: as §4
SF-268 = assay: Anticancer activity against human SF268 cells after 48 hrs by sulforhodamine B assay; type: functional; details: SF-268, 48 h; how it was run: as §3
[6] = Anticancer activity against human SF295 cells after 48 hrs by sulforhodamine B assay; type: functional; details: SF-295, 48 h; how it was run: as §3
[7] = Anticancer activity against human SF539 cells after 48 hrs by sulforhodamine B assay; type: functional; details: SF-539, 48 h; how it was run: as §3
SNB-19 = assay: Anticancer activity against human SNB19 cells after 48 hrs by sulforhodamine B assay; type: functional; details: SNB-19, 48 h; how it was run: as §3
SNB-75 = assay: Anticancer activity against human SNB75 cells after 48 hrs by sulforhodamine B assay; type: functional; details: SNB-75, 48 h; how it was run: as §3
U-251 = assay: Anticancer activity against human U251 cells after 48 hrs by sulforhodamine B assay; type: functional; details: U-251, 48 h; how it was run: as §4
[8] = Anticancer activity against human LOXIMVI cells after 48 hrs by sulforhodamine B assay; type: functional; details: LOX IMVI; how it was run: as §3
Malme-3M = assay: Anticancer activity against human MALME-3M cells after 48 hrs by sulforhodamine B assay; type: functional; how it was run: as §3
M14 = assay: Anticancer activity against human M14 cells after 48 hrs by sulforhodamine B assay; type: functional; details: M14, 48 h; how it was run: as §3
MDA-MB-435 = assay: Anticancer activity against human MDA-MB-435 cells after 48 hrs by sulforhodamine B assay; type: functional; details: MDA-MB-435, 48 h; how it was run: as §3
SK-MEL-2 = assay: Anticancer activity against human SK-MEL-2 cells after 48 hrs by sulforhodamine B assay; type: functional; details: SK-MEL-2, 48 h; how it was run: as §3
SK-MEL-28 = assay: Anticancer activity against human SK-MEL-28 cells after 48 hrs by sulforhodamine B assay; type: functional; details: SK-MEL-28, 48 h; how it was run: as §3
SK-MEL-5 = assay: Anticancer activity against human SK-MEL-5 cells after 48 hrs by sulforhodamine B assay; type: functional; details: SK-MEL-5, 48 h; how it was run: as §3
UACC-257 = assay: Anticancer activity against human UACC257 cells after 48 hrs by sulforhodamine B assay; type: functional; details: UACC-257, 48 h; how it was run: as §4
IGROV-1 = assay: Anticancer activity against human IGROV1 cells after 48 hrs by sulforhodamine B assay; type: functional; details: IGROV-1, 48 h; how it was run: as §3
OVCAR-3 = assay: Anticancer activity against human OVCAR3 cells after 48 hrs by sulforhodamine B assay; type: functional; details: OVCAR-3, 48 h; how it was run: as §3
OVCAR-4 = assay: Anticancer activity against human OVCAR4 cells after 48 hrs by sulforhodamine B assay; type: functional; details: OVCAR-4, 48 h; how it was run: as §3
OVCAR-5 = assay: Anticancer activity against human OVCAR5 cells after 48 hrs by sulforhodamine B assay; type: functional; details: OVCAR-5, 48 h; how it was run: as §3
OVCAR-8 = assay: Anticancer activity against human OVCAR8 cells after 48 hrs by sulforhodamine B assay; type: functional; details: OVCAR-8, 48 h; how it was run: as §3
[9] = Anticancer activity against human NCI-ADR-RES cells after 48 hrs by sulforhodamine B assay; type: functional; how it was run: as §3
SK-OV-3 = assay: Anticancer activity against human SKOV3 cells after 48 hrs by sulforhodamine B assay; type: functional; details: SK-OV-3, 48 h; how it was run: as §3
786-0 = assay: Anticancer activity against human 786-0 cells after 48 hrs by sulforhodamine B assay; type: functional; details: 786-0, 48 h; how it was run: as §3
A498 = assay: Anticancer activity against human A498 cells after 48 hrs by sulforhodamine B assay; type: functional; details: A498, 48 h; how it was run: as §3
ACHN = assay: Anticancer activity against human ACHN cells after 48 hrs by sulforhodamine B assay; type: functional; how it was run: as §3
CAKI-1 = assay: Anticancer activity against human Caki1 cells after 48 hrs by sulforhodamine B assay; type: functional; details: CAKI-1, 48 h; how it was run: as §3
[10] = Anticancer activity against human RXF393 cells after 48 hrs by sulforhodamine B assay; type: functional; details: RXF 393, 48 h; how it was run: as §3
SN12C = assay: Anticancer activity against human SN12C cells after 48 hrs by sulforhodamine B assay; type: functional; how it was run: as §3
TK-10 = assay: Anticancer activity against human TK10 cells after 48 hrs by sulforhodamine B assay; type: functional; details: TK-10, 48 h; how it was run: as §4
UO-31 = assay: Anticancer activity against human UO31 cells after 48 hrs by sulforhodamine B assay; type: functional; details: UO-31, 48 h; how it was run: as §4
DU-145 = assay: Anticancer activity against human DU145 cells after 48 hrs by sulforhodamine B assay; type: functional; details: DU-145, 48 h; how it was run: as §3
MCF7 = assay: Anticancer activity against human MCF7 cells after 48 hrs by sulforhodamine B assay; type: functional; details: MCF7, 48 h; how it was run: as §3
MDA-MB-231 = assay: Anticancer activity against human MDA-MB-231 cells after 48 hrs by sulforhodamine B assay; type: functional; details: MDA-MB-231, 48 h; how it was run: as §3
[11] = Anticancer activity against human Hs 578T cells after 48 hrs by sulforhodamine B assay; type: functional; how it was run: as §3
BT-549 = assay: Anticancer activity against human BT549 cells after 48 hrs by sulforhodamine B assay; type: functional; details: BT-549, 48 h; how it was run: as §3
T47D = assay: Anticancer activity against human T47D cells after 48 hrs by sulforhodamine B assay; type: functional; how it was run: as §4
MDA-MB-468 = assay: Anticancer activity against human MDA-MB-468 cells after 48 hrs by sulforhodamine B assay; type: functional; details: MDA-MB-468, 48 h; how it was run: as §3
[12] = as §1; type: functional, cell-based; details: OCI-AML-3, 48 h; how it was run: as §2

With `Cc1c(C=C2C(=O)NC(=O)NC2=O)c2ccccc2n1Cc1ccc(C#N)cc1` the Activity (OCI-AML-3) was “inactive”.

Molecule `Cc1c(C=C2C(=O)NC(=S)NC2=O)c2ccccc2n1Cc1ccc(C#N)cc1` has a GI50 (CCRF-CEM) of 840 nM, a GI50 (HL-60(TB)) of 1080 nM and a GI50 (K562) of 1770 nM. The GI50 [1] was 1820 nM, the GI50 [2] was 570 nM and the GI50 (SR) was 560 nM. The GI50 (A549) was 2480 nM, the GI50 (HOP-62) was 1960 nM and the GI50 [3] was 1280 nM. The GI50 (NCI-H226) was 1790 nM, the GI50 (NCI-H322M) was 1930 nM and the GI50 (NCI-H460) was 2010 nM. For the same molecule, the GI50 (NCI-H522) was 1750 nM, the GI50 [4] was 1730 nM and the GI50 [5] was 1790 nM. It also gave a GI50 (HCT-116) of 1290 nM, a GI50 (HCT-15) of 1740 nM and a GI50 (HT-29) of 1760 nM. It also gave a GI50 (KM12) of 1740 nM, a GI50 (SW-620) of 1360 nM and a GI50 (SF-268) of 1600 nM. It also gave a GI50 [6] of 1880 nM, a GI50 [7] of 1290 nM and a GI50 (SNB-19) of 1770 nM. The GI50 (SNB-75) was 2040 nM, the GI50 (U-251) was 1610 nM and the GI50 [8] was 900 nM. For the same molecule, the GI50 (Malme-3M) was 2500 nM, the GI50 (M14) was 1610 nM and the GI50 (MDA-MB-435) was 1490 nM. The GI50 (SK-MEL-2) was 2170 nM, the GI50 (SK-MEL-28) was 2080 nM and the GI50 (SK-MEL-5) was 1840 nM. For the same molecule, the GI50 (UACC-257) was 1670 nM, the GI50 (IGROV-1) was 1610 nM and the GI50 (OVCAR-3) was 1580 nM. It also gave a GI50 (OVCAR-4) of 1590 nM, a GI50 (OVCAR-5) of 1840 nM and a GI50 (OVCAR-8) of 1320 nM. For the same molecule, the GI50 [9] was 3830 nM, the GI50 (SK-OV-3) was 2980 nM and the GI50 (786-0) was 1760 nM. It also gave a GI50 (A498) of 220 nM, a GI50 (ACHN) of 1700 nM and a GI50 (CAKI-1) of 2210 nM. It also gave a GI50 [10] of 1530 nM, a GI50 (SN12C) of 1400 nM and a GI50 (TK-10) of 1370 nM. For the same molecule, the GI50 (UO-31) was 1460 nM, the GI50 (DU-145) was 1710 nM and the GI50 (MCF7) was 1280 nM. The GI50 (MDA-MB-231) was 1640 nM, the GI50 [11] was 1220 nM and the GI50 (BT-549) was 1870 nM. The GI50 (T47D) was 2540 nM, the GI50 (MDA-MB-468) was 380 nM and the AC50 [12] was 2720 nM.

With `Cc1c(C=C2C(=O)NC(=O)NC2=O)c2ccccc2n1Cc1ccc(Br)cc1` the Activity (OCI-AML-3) was “inactive”.

With `Cc1c(C=C2C(=O)NC(=S)NC2=O)c2ccccc2n1Cc1ccc(Br)cc1` the AC50 [12] was 3300 nM and the Activity (OCI-AML-3) was “Dose-dependent effect”.

In the case of `Cc1c(C=C2C(=O)NC(=O)NC2=O)c2ccccc2n1Cc1ccccc1`, the Activity (OCI-AML-3) is reported as “inactive”.
